According to PMC4127403 (Analytical chemistry, 2012):

Experiments:
[1] = molecular target: aequorin (AEQ), cysteine-free mutant (Aequorea victoria, UniProt P07164, C152S/C159S/C187S); experiment: AEQ bioluminescence inhibition assay; assay type: biochemical; conditions: for effect on bioluminescence emission of AEQ: 5.0 × 10^–10 M coelenterazine, 2 h incubation; for expected suitability for the inhibition assay: speculated, compounds not available, test planned
aequorin (AEQ) [2] = experiment: AEQ bioluminescence inhibition assay in spiked human serum; assay type: biochemical, Aequorea victoria
How it was run: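 Cysteine-free apoaequorin was expressed in E. coli, secreted, and purified by DEAE and butyl HIC to >95% purity. Human serum was spiked with test compound standards in DMSO (90 μL serum + 10 μL standard). 20 μL of this was added to 80 μL 1.21 × 10−7 M apoAEQ in Buffer A with 5.0 × 10−10 M final coelenterazine, in triplicate, held 2 h at 4 °C. Ca2+/Tris pH 7.5 injection triggered light, collected for 6 s.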

aequorin (AEQ) [3] = experiment: Effect of OH-PCB on AEQ; assay type: biochemical, Aequorea victoria; conditions: initial experiments with apoaequorin and coelenterazine
How it was run: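 ApoAEQ stock was diluted to 1.21 × 10−7 M in 30 mM Tris/HCl pH 7.5, 2 mM EDTA and charged with three-fold molar excess coelenterazine, 4 °C, 18 h. Aequorin was then mixed with test compound in DMSO at 10% or 20% v/v, with DMSO-only and buffer controls. A 10 μL portion was triggered with 50 μL 100 mM Tris/HCl pH 7.5, 100 mM CaCl2 and read on a tube luminometer.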

aequorin (AEQ) [4] = experiment: AEQ bioluminescence inhibition assay in spiked tap water; assay type: biochemical, Aequorea victoria
How it was run: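 Tap water was spiked with test compound standards prepared in DMSO. Same conditions as the buffer assay: 20 μL sample into 80 μL 1.21 × 10−7 M apoAEQ (30 mM Tris/HCl pH 7.5, 2 mM EDTA), 5.0 × 10−10 M final coelenterazine, triplicates, 2 h at 4 °C. Light was triggered with 100 μL 100 mM Tris/HCl pH 7.5, 100 mM CaCl2 and read for 6 s.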

aequorin (AEQ) [5] = experiment: Selectivity studies of the AEQ inhibition assay; assay type: biochemical, Aequorea victoria; conditions: 1.0 × 10^−4 M compound, 5.0 × 10^−10 M coelenterazine
How it was run: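 Selectivity used the optimized inhibition format with various organic compounds dissolved in DMSO. 1.21 × 10−7 M apoAEQ was incubated with 1.0 × 10−4 M compound and 5.0 × 10−10 M coelenterazine, 2 h at 4 °C. Light was triggered by Ca2+ (100 mM CaCl2, 100 mM Tris/HCl pH 7.5) and collected for 6 s. Values are the mean of three measurements ± 1 standard deviation.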

[6] = cited from earlier work
[7] = fetal rat plasma and brain; cited from earlier work
apoaequorin (apoAEQ) = apoaequorin (apoAEQ) (Aequorea victoria, UniProt P07164, C152S/C159S/C187S); experiment: Coelenterazine dose-response curve - EC50 determination; assay type: biochemical
apoaequorin (apoAEQ), sequence (P07164 8-196 C152S/C159S/C187S): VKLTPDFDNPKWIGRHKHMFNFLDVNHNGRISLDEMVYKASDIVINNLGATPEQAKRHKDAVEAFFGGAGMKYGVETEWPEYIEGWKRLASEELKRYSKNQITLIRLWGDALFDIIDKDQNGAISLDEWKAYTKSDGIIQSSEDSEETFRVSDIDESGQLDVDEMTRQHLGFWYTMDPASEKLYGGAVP

aequorin (AEQ), cysteine-free mutant, sequence (P07164 8-196 C152S/C159S/C187S): as above

## Oc1ccccc1-c1cc(Cl)c(Cl)c(Cl)c1Cl [2 hydroxy-2',3',4',5'-tetrachlorobiphenyl]
[1]
  IC50: 1.33 µM

## Oc1cccc(-c2cc(Cl)ccc2Cl)c1O [2,3-dihydroxy-2',5'-dichlorobiphenyl]
[1]
  IC50: 1380 µM

## Oc1cccc(-c2ccc(Cl)c(Cl)c2)c1O [2,3-dihydroxy-3',4'-dichlorobiphenyl]
[1]
  IC50: 550 µM

## Oc1ccc(Cl)cc1-c1cc(Cl)c(Cl)c(Cl)c1Cl [2-hydroxy-2',3',4',5,5'-pentachlorobiphenyl]
Aequorin (AEQ) [2]
  detection limit in serum: 5.02 µM
Aequorin (AEQ) [3]
  decrease of AEQ bioluminescence activity: 99%
Aequorin (AEQ) [4]
  detection limit in tap water: 132 nM
[1]
  IC50: 0.097 µM
[1]; 5.0 × 10^−10 M coelenterazine, buffer
  detection limit: 33 nM
[1]; buffer containing HSA (data not shown)
  detection limit in buffer containing HSA: 3.45 µM

## Oc1c(Cl)ccc(Cl)c1-c1cc(Cl)c(Cl)cc1Cl [2-hydroxy-2',3,4',5',6-pentachlorobiphenyl]
[1]
  IC50: 0.028 µM
[1]; best detection limit of the assay (abstract)
  detection limit: 11 nM

## Oc1ccccc1-c1c(Cl)cc(Cl)cc1Cl [2-hydroxy-2',4',6'-trichlorobiphenyl]
[1]
  IC50: 155 µM

## Oc1ccc(-c2ccc(Cl)c(Cl)c2)cc1O [3,4-dihydroxy-3',4'-dichlorobiphenyl]
[1]
  IC50: > 2000 µM
  effect on bioluminescence emission of AEQ: did not produce a decrease in the bioluminescence emission of AEQ

## O=C(O)c1cccc(Cl)c1 [3-chloro-benzoic acid]
Aequorin (AEQ) [5]
  effect on bioluminescence generated by AEQ: do not decrease the bioluminescence

## Oc1cccc(-c2ccc(Cl)cc2)c1 [3-hydroxy-4'-chlorobiphenyl]
[1]
  IC50: > 2000 µM
  effect on bioluminescence emission of AEQ: did not produce a decrease in the bioluminescence emission of AEQ

## Oc1ccc(-c2cc(Cl)c(Cl)c(Cl)c2Cl)cc1Cl [4-hydroxy-2',3,3',4',5'-pentachlorobiphenyl]
[1]
  IC50: 2.28 µM
  effect on bioluminescence emission of AEQ: greatly inhibited aequorin bioluminescence

## Oc1c(Cl)cc(-c2ccc(Cl)cc2Cl)cc1Cl [4-hydroxy-2',3,4',5-tetrachlorobiphenyl]
[1]
  IC50: 17.5 µM

## Oc1c(Cl)cc(-c2ccccc2Cl)cc1Cl [4-hydroxy-2',3,5-trichlorobiphenyl]
[1]
  IC50: 290 µM

## Oc1ccc(-c2c(Cl)cc(Cl)cc2Cl)cc1 [4-hydroxy-2',4',6'-trichlorobiphenyl]
[1]
  IC50: 15.4 µM

## Oc1ccc(-c2cc(Cl)ccc2Cl)cc1 [4-hydroxy-2',5'-dichlorobiphenyl]
[1]
  IC50: 138 µM

## Oc1ccc(-c2c(Cl)c(Cl)cc(Cl)c2Cl)c(Cl)c1 [4-hydroxy-2,2',3',5',6'-pentachlorobiphenyl]
[1]
  IC50: 9.77 µM
  effect on bioluminescence emission of AEQ: greatly inhibited aequorin bioluminescence

## Oc1c(Cl)cc(-c2cc(Cl)c(Cl)cc2Cl)c(Cl)c1Cl [4-hydroxy-2,2',3,4',5,5'-hexachlorobiphenyl]
[1]
  expected suitability for the inhibition assay: would be suitable for this inhibition assay
[6]
  estrogenic activity: anti-estrogenic

## Oc1c(Cl)cc(-c2ccc(Cl)c(Cl)c2)c(Cl)c1Cl [4-hydroxy-2,3,3',4',5-pentachlorobiphenyl]
[7]
  levels of thyroxine after exposure: lower levels of thyroxine
[1]
  expected suitability for the inhibition assay: would be suitable for this inhibition assay
[6]
  estrogenic activity: weakly estrogenic

## Oc1c(Cl)cc(-c2ccc(Cl)c(Cl)c2)cc1Cl [4-hydroxy-3,3',4',5-tetrachlorobiphenyl]
[1]
  IC50: 130 µM
  effect on bioluminescence emission of AEQ: only a small alteration of the bioluminescence signal

## NC12CC3CC(CC(C3)C1)C2 [amantadine]
Aequorin (AEQ) [5]
  effect on bioluminescence generated by AEQ: do not decrease the bioluminescence

## Oc1ccc(Cc2nc3c(Cc4ccccc4)nc(-c4ccc(O)cc4)cn3c2O)cc1 [coelenterazine]
Apoaequorin (apoAEQ)
  EC50: 0.0618 µM

## CN1CCC[C@H]1c1cccnc1 [nicotine]
Aequorin (AEQ) [5]
  effect on bioluminescence generated by AEQ: do not decrease the bioluminescence
